Entries after “also recorded” stand apart in the source; their conditions may differ. Starred links: 1 amine or outer side, 2 acyl side, 3 side chain; linkers in the order of their positions; H or OH if unused. Non-standard residues stand in square brackets, D forms with d. Residues, ends and D or L forms follow the SMILES beside them. *: point of attachment. X2 = CCC(=O)CC1CC(C)CC(C(=O)[*:2])N1[*:1]; X1 = CCCCCCCCC(C)C(=O)*; Aib = CC(C)(N)C(=O)O; X3 = CC(CN(C)CCO)N*

The subject of experiment [1] is primary mouse astrocytes expressing endogenous AQP4. Description: Calcein fluorescence quenching cell volume assay in primary mouse astrocytes. It is filed as cell-based. As to conditions: for alteration of water flux kinetics / cell volume regulation (RVI, RVD, shrinkage): 20 μM, 15 min incubation, osmotic shock.
Experiment [2] deals with AQP1-expressing fibroblasts (2497 cells). Description: Calcein fluorescence quenching cell volume assay in 2497 fibroblasts. It is filed as cell-based, mouse. As to conditions: 0.2 mM, 3 min preincubation, hyperosmotic challenge. The procedure, abridged: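 Mouse 2497 fibroblasts with endogenous AQP1 were grown in DMEM with 10% FBS at 37 °C. Cells were plated at 12 000 per well and assayed 24–48 h later at 80–85% confluence. They were loaded with 10 μM calcein-AM for 45 min at 37 °C and preincubated with the agent before the osmotic step. Fluorescence was read at ex 490/em 520 nm every 0.5 s: 15 s baseline, 35 s after hyperosmolar PBS (0.5 M NaCl), then 40 s after water. Shrinkage time constant came from an exponential fit.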

In a further experiment the target is AQP4 (Rattus norvegicus, UniProt P47863). It is filed as biochemical. The essentials: (§1)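 Plasma membrane vesicles from rat TNC1 cells were made by homogenisation in sucrose/EDTA/protease-inhibitor buffer (pH 7.2), a 4000g 15 min spin, then pelleting of the supernatant at 17 000g for 45 min. Vesicles at 0.5 mg protein/mL in 50 mM sucrose, 10 mM Tris-HCl pH 7.4 were preincubated 15 min with test compound. Stopped-flow mixing imposed a 250 mOsm inward sucrose gradient. Volume decrease was followed by 90° scatter at 530 nm, and time constant was computed.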
AQP4, sequence (P47863 23-323): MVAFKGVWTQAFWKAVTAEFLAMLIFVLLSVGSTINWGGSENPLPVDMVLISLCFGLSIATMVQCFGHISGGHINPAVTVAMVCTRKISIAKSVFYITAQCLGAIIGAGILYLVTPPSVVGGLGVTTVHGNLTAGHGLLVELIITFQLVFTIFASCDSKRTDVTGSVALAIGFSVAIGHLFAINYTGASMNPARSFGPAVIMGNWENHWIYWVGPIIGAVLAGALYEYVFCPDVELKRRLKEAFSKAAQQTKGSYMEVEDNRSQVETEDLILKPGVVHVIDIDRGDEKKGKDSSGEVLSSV

Experiment [3] has as its system vesicles from TNC1-untransfected cells. Description: Stopped-flow light scattering in vesicles from untransfected TNC1 cells. The class given is biochemical, rat. As to conditions: 20 μM, data not shown. The procedure, abridged: as §1
The target in experiment [4] is T1, AQP1 (native, erythrocytes) (Rattus norvegicus, UniProt P29975).
T1 sequence (P29975 1-269): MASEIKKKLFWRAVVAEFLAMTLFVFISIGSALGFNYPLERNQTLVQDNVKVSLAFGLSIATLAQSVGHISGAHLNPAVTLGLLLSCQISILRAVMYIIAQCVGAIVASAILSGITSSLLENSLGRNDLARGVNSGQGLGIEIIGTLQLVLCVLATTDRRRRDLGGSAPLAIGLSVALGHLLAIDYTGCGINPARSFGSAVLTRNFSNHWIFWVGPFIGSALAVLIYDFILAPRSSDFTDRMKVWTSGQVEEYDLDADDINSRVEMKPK
The experiment is described as follows: Stopped-flow light scattering water transport in erythrocytes. It is filed as cell-based. The procedure, abridged: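 Erythrocytes came from heparinised Wistar rat blood, were washed three times in PBS (800g, 4 °C, 10 min) and used within 24 h. At 1% haematocrit in PBS they were preincubated 15 min with test compound, then stopped-flow mixed with equal-volume hyperosmolar PBS to give a 250 mOsm inward gradient. Shrinkage was recorded by light scattering at 600 nm at 12 °C.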

In experiment [5] the target is AQP4 (M23 isoform) in transfected TNC1 cells (Rattus norvegicus, UniProt P47863). Description: Calcein fluorescence quenching cell volume assay in AQP4-transfected TNC1 cells. The class given is cell-based. As to conditions: 20 uM. The procedure, abridged:
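Rat TNC1 astrocytoma cells were stably co-transfected with rat AQP4 M23 (aa23–323) cDNA and a puromycin-resistance vector, then maintained in 2 μg/mL puromycin. Cells were plated at 12 000 per well and loaded with 10 μM calcein-AM for 45 min at 37 °C. Test compound was given for 15 min at 20 μM final. Calcein fluorescence (490/520 nm) was recorded every 0.5 s through a hyperosmolar NaCl challenge and isosmotic restoration. Shrinkage time constant came from an exponential fit.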

AQP4 (M23 isoform) in transfected TNC1 cells, sequence (P47863 23-323): as the sequence (P47863 23-323) above

On to `[Cl][Hg][Cl]` [HgCl2, mercuric chloride], for which the “effect on time course/kinetics of cell shrinkage” value in experiment [1] (astrocytes pretreated with 0.2 mM, 3 min) is “did not change significantly; also recorded: lack of effect”. Besides, the “reduction of the cell shrinkage rate” value in experiment [2] was 52.7 ± 3%. Regarding `CCC[CH2][Sn]([CH2]CCC)([CH2]CCC)[O]c1cc(Cl)c(Cl)cc1Cl` [NSC164914, tributyl-(2,4,5-trichlorophenoxy)stannane], the “alteration of water flux kinetics / cell volume regulation (RVI, RVD, shrinkage)” value in experiment [1] was “affected shrinkage rate”. Besides, the “effect on AQP4” value on AQP4 was “inhibitory effects”. Further, the “reduction of shrinkage kinetics” value in experiment [3] is “no significant reduction”. Further, in experiment [4], the “effect on AQP1” value was “inhibitory effects”. For the same compound, in experiment [4] (40 μM), the “inhibition of the shrinkage rate” value was ~ 64%. Turning to `CCC[CH2][Pb]([Cl])([CH2]CCC)[CH2]CCC` [NSC168597, tributyl-chloroplumbane], the “effect on AQP4” value at AQP4 was “inhibitory effects”. Besides, the “effect on AQP1” value in experiment [4] is “inhibitory effects”. With `CCCCCCCCC(C)C(=O)N1CCCC1C(=O)N1C(CC(=O)CC)CC(C)CC1C(=O)NC(C)C(=O)NC(C)(C)C(=O)NC(C)(C)C(=O)NC(C(=O)NC(C)C(=O)NC(C)(C)C(=O)NC(C)(C)C(=O)NC(C)CN(C)CCO)C(C)CC` (stereo not shown) [NSC301460, trichopolin] (X1-P[X2]A[Aib][Aib]IA[Aib][Aib]-X3; configuration not given here), in experiment [1], the “alteration of water flux kinetics / cell volume regulation (RVI, RVD, shrinkage)” value is listed as “affected shrinkage rate”.

In the case of `CCCCCn1cc2c3c(cccc31)C1C=C(C)CN(C)[C@@H]1C2.Cc1ccc(C(=O)OC(C(=O)O)C(OC(=O)c2ccc(C)cc2)C(=O)O)cc1` (stereo not shown) [NSC600681], the “AQP4-mediated cell shrinkage time constant” value in experiment [5] is on record as “significantly longer”. For the compound `COc1ccc(CCN2CCC(Nc3nc4ccccc4n3Cc3ccc(F)cc3)CC2)cc1` [astemizole], the “alteration of water flux kinetics / cell volume regulation (RVI, RVD, shrinkage)” value in experiment [1] is recorded as “Altered cell volume regulation”.

Regarding `OCCN1CCN(CCCN2c3ccccc3Sc3ccc(C(F)(F)F)cc32)CC1` [fluphenazine], the “alteration of water flux kinetics / cell volume regulation (RVI, RVD, shrinkage)” value in experiment [1] was “Altered cell volume regulation”.

Source of the values: article PMC2850055 (Analytical chemistry, 2009).
